Experimental data: PMC7723234 (Journal of medicinal chemistry, 2019)
Entries after “also recorded” stand apart in the source; their conditions may differ.

Key:
Human TOP2A = Human TOP2A (Homo sapiens, UniProt P11388); assay: TOP2A decatenation assay; format: biochemical; settings: screen at 30 μM / SAR discussion
In short: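 For screening, TOP2A (3U/reaction) was preincubated 20 min at 37 °C with 30 μM test compound in 1.2% DMSO. Then 2 mM ATP and 35 ng kDNA were added for 1 h at 37 °C. Products ran on 0.8% agarose in TBE with 0.2 μg/mL ethidium bromide (1 h, 100 V), and decatenated bands were compared with vehicle. Dose-responses used 2-fold dilutions (58.6 nM–30 μM) and 4U enzyme.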

hTopoIIα = hTopoIIα (Homo sapiens, UniProt P11388); assay: TOP2A ATPase assay; format: biochemical; settings: ATP hydrolysis, Vmax unchanged, KM shifts
hTopoIIα, sequence (P11388 whole entry): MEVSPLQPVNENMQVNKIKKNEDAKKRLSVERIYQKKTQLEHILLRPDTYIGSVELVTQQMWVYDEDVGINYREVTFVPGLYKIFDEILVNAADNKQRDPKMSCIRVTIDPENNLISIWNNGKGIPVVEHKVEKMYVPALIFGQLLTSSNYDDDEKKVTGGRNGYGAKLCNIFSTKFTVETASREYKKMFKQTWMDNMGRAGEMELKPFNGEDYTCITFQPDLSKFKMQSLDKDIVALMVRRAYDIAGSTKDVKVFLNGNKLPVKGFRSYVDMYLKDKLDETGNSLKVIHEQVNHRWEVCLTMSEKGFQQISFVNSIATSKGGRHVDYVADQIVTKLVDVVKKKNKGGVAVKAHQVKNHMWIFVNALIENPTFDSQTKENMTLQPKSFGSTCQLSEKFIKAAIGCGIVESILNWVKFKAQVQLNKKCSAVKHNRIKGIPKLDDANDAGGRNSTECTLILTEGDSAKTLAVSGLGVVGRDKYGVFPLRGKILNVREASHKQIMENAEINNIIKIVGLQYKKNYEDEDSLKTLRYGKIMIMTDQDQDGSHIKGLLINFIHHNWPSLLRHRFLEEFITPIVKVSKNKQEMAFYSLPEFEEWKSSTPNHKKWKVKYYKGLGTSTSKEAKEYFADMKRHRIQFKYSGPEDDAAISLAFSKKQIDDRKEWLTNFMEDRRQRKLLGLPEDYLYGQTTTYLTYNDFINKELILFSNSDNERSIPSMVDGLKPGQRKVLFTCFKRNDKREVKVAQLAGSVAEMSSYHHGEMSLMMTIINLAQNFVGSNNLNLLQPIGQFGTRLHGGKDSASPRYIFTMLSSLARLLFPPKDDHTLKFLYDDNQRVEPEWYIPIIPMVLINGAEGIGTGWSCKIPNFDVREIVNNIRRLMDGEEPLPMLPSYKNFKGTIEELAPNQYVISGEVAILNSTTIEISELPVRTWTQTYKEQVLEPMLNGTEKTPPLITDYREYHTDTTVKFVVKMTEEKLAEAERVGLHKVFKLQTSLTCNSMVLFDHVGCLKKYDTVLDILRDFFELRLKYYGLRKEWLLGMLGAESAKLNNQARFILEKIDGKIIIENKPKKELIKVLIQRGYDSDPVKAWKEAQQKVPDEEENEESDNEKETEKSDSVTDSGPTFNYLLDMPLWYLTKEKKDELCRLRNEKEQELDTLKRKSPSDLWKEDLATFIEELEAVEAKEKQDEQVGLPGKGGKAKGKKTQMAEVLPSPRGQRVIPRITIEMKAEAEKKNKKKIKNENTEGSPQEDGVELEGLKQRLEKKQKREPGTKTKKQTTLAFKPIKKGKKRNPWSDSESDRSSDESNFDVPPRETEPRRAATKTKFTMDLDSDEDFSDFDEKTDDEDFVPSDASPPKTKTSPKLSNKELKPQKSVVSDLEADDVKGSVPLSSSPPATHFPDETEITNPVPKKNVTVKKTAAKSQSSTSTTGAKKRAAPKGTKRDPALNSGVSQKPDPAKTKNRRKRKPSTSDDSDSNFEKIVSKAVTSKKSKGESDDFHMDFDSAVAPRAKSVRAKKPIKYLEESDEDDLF

SW620 = assay: γ-H2AX DNA damage assay; format: cell-based; settings: concentration range 0–40 μM
[1] = test system: TOP2A-dependent TCF-transcription in SW620-TOP tumor organoids; assay: 3D tumor organoid TOPflash reporter assay; format: cell-based
In short: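 SW620 cells stably carrying pCDH-TOPflash-luc-EF1-puro were seeded at 5,000 cells/well in ultra-low-attachment U-bottom wells, centrifuged, given 2% Matrigel (final) and grown 72 h in phenol red-free RPMI-1640 with 5% FBS. Organoids were treated 72 h. One-Glo luciferase and CellTiter-Glo 3D were added 1:1 and luminescence read. TCF signal was normalised to viability, then to DMSO controls.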

[2] = test system: caspase 3 and 7 activity in SW620 tumor organoids; assay: Tumor organoid caspase 3/7 activity; format: cell-based; settings: higher doses, vs DMSO
In short: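 SW620 cells were seeded at 2,000/well in round-bottom ultra-low-attachment 384-well plates in RPMI-1640 with 5% FBS and 2% Matrigel, grown 72 h, then treated with a range of doses for 72 h. Caspase-Glo 3/7 was added 1:1, plates shaken 30 min, and luminescence read. Staurosporine served as positive control and 0.4% DMSO as negative control.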

SW620 cells = assay: Tumor organoid CSC stemness assay; format: cell-based; settings: SW620 cells pretreated 24 h, colonies over seven days, vs DMSO
SW620 tumor organoids = assay: SW620 tumor organoid growth in volume; format: cell-based; settings: 72 h, vs DMSO
[3] = Microsome stability studies; format: in vitro ADME; settings: mouse microsomes; for microsomal stability (in words): Phase I, 0 to 60 min
In short: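 Female CD-1 mouse liver microsomes (0.5 mg/mL) with 1.5 mM NADPH in 0.1 M phosphate buffer, pH 7.4, were pre-warmed 5 min at 37 °C. Reactions were started with 1 μg/mL test compound and run at 37 °C. Aliquots taken over 0–60 min were quenched with equal-volume acetonitrile and centrifuged (20,000g, 10 min) for LCMS. Compound-stability controls under reaction conditions were included.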

In vivo PK studies = settings: female CD-1 mice, single IP 50 mg/kg, plasma
In short: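 Female CD-1 mice got one IP dose of 50 mg/kg in 100% DMSO. Blood was sampled from 0.25–24 h, three mice per time point (21 per compound), into sodium heparin. Plasma was spun out (1800xg, 10 min, 4 °C), frozen at −80 °C, mixed 1:1 with ACN acidified with formic or trifluoroacetic acid (0.1%, varying by compound), centrifuged and analysed by LC-MS/MS.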

[4] = Compound aqueous solubility in PBS; format: physicochemical; settings: ratio to prototype 7
In short: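 Test compound (1 mg) was dissolved in 200 μL 10% DMSO in PBS, pH 7.4, and equilibrated as for the 1-propanol solutions (18 h, 25 °C), then centrifuged. The UV absorption spectrum was compared with a fully saturated 1-propanol solution, and solubility was calculated by linear regression.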

[5] = test system: TOP2A mediated TCF-transcription; settings: cited from earlier work
[6] = cited from earlier work
[7] = cited from earlier work; remark: listed apart in the source

Human TOP2A, sequence (P11388 whole entry): as above

CC(=O)Nc1ccc2c(-c3cc(F)ccc3O)ccnc2c1O [Compound 7, 7-Acetamido-4-(5-fluoro-2-hydroxyphenyl)-8-hydroxyquinoline]
inhibition of TOP2A decatenation (in words) (Human TOP2A): complete inhibition
mode of TOP2A inhibition (hTopoIIα): competitive mode of inhibition
DNA double stranded breaks (H2AX S139 phosphorylation immunofluorescence) (SW620): do not cause DNA DSBs
inhibition of TOP-activity (TOPflash) in words [1]: significantly inhibit
induction of apoptosis (caspase 3 and 7 cleavage) in words [2]: induce apoptosis
colony formation (clonogenic assay) (SW620 cells): inhibit colony formation
tumor organoid growth in volume (SW620 tumor organoids): significantly inhibited tumor organoid growth
microsomal stability (in words) [3]: metabolized faster within the first 30 minutes
CL (In vivo PK studies): 64.5 mL/min/kg

CC(=O)Nc1ccc2c(-c3ccccc3)ccnc2c1O [Compound 28, 7-Acetamido-4-(phenyl)-8-hydroxyquinoline]
microsomal stability (in words) [3]: biphasic kinetics

CC(=O)Nc1ccc2c(-c3ccc(F)cc3)ccnc2c1O [Compound 30, 7-Acetamido-4-(4-fluorophenyl)-8-hydroxyquinoline]
inhibition of TOP2A decatenation (in words) (Human TOP2A): activity is lost

CC(=O)Nc1ccc2c(-c3cccc(C(F)(F)F)c3)ccnc2c1O [Compound 31, 7-Acetamido-4-((3-trifluoromethyl)phenyl)-8-hydroxyquinoline]
inhibition of TOP2A decatenation (in words) (Human TOP2A): excellent inhibitory activity
microsomal stability (in words) [3]: not readily transformed by Phase I metabolic enzymes

CC(=O)Nc1ccc2c(-c3ccc(C(F)(F)F)cc3)ccnc2c1O [Compound 32, 7-Acetamido-4-((4-trifluoromethyl)phenyl)-8-hydroxyquinoline]
inhibition of TOP2A decatenation (in words) (Human TOP2A): excellent inhibitory activity

CC(=O)Nc1ccccc1-c1ccnc2c(O)c(NC(C)=O)ccc12 [Compound 34, 7-Acetamido-4-(2-acetamidophenyl)-8-hydroxyquinoline]
inhibition of TOP2A decatenation (in words) (Human TOP2A): significant loss of activity

CC(=O)Nc1ccc(-c2ccnc3c(O)c(NC(C)=O)ccc23)cc1 [Compound 35, 7-Acetamido-4-(4-acetamidophenyl)-8-hydroxyquinoline]
inhibition of TOP2A decatenation (in words) (Human TOP2A): restored inhibitory activity
microsomal stability (in words) [3]: not readily transformed by Phase I metabolic enzymes

CC(=O)Nc1cccc(-c2ccnc3c(O)c(NC(C)=O)ccc23)c1 [Compound 36, 7-Acetamido-4-(3-acetamidophenyl)-8-hydroxyquinoline]
inhibition of TOP2A decatenation (in words) (Human TOP2A): significant loss of activity

CC(=O)Nc1ccc2c(-c3cc(C(F)(F)F)ccc3O)ccnc2c1O [Compound 37, 7-Acetamido-4-(2-hydroxy-5-trifluoromethylphenyl)-8-hydroxyquinoline]
inhibition of TOP2A decatenation (in words) (Human TOP2A): excellent inhibitory activity

CC(=O)Nc1ccc2c(-c3cc(Cl)ccc3O)ccnc2c1O [Compound 38, 7-Acetamido-4-(5-chloro-2-hydroxyphenyl)-8-hydroxyquinoline]
inhibition of TOP2A decatenation (in words) (Human TOP2A): did not inhibit

O=C(CCN1CCOCC1)Nc1ccc2c(-c3cc(F)ccc3O)ccnc2c1O [Compound 42, 4-(5-fluoro-2-hydroxyphenyl)-8-hydroxy-7-(3-(morpholin-4-yl)propanamido)quinoline]
induction of apoptosis (caspase 3 and 7 cleavage) in words [2]: induce apoptosis
tumor organoid growth in volume (SW620 tumor organoids): significantly inhibited tumor organoid growth
microsomal stability (in words) [3]: least stable
solubility in PBS compared to prototype 7 [4]: 3.4 times
CL (In vivo PK studies): 62.2 mL/min/kg

CC(=O)Nc1ccc2c(-c3cc4ccccc4o3)ccnc2c1O [Compound 53, 7-Acetamido-4-(2-benzofuranyl)-8-hydroxyquinoline]
inhibition of TOP2A decatenation (in words) (Human TOP2A): complete inhibitory activity
microsomal stability (in words) [3]: not readily transformed by Phase I metabolic enzymes
CL (In vivo PK studies): 283.2 mL/min/kg

CC(=O)Nc1ccc2c(-c3cc4ccccc4s3)ccnc2c1O [Compound 54, 7-Acetamido-4-(benzo[b]thiophen-2-yl)-8-hydroxyquinoline]
inhibition of TOP2A decatenation (in words) (Human TOP2A): inhibition was lost

CC(=O)Nc1ccc2c(-c3ccco3)ccnc2c1O [Compound 55, 7-Acetamido-4-(2-furanyl)-8-hydroxyquinoline]
inhibition of TOP2A decatenation (in words) (Human TOP2A): significant loss of activity

CC(=O)Nc1ccc2c(-c3ccsc3)ccnc2c1O [Compound 58, 7-Acetamido-4-(thiophen-3-yl)-8-hydroxyquinoline]
inhibition of TOP2A decatenation (in words) (Human TOP2A): improves activity compared to the 3-furanyl analog 56
microsomal stability (in words) [3]: metabolized faster within the first 30 minutes; also recorded: biphasic kinetics

O=C(CN1CCOCC1)Nc1ccc2c(-c3cc4ccccc4o3)ccnc2c1O [Compound 60, 4-(2-benzofuranyl)-8-hydroxy-7-(2-(morpholin-4-yl)acetamido)quinoline]
induction of apoptosis (caspase 3 and 7 cleavage) in words [2]: induce apoptosis
tumor organoid growth in volume (SW620 tumor organoids): significantly inhibited tumor organoid growth
microsomal stability (in words) [3]: not readily transformed by Phase I metabolic enzymes
CL (In vivo PK studies): 137 mL/min/kg

O=C(CCN1CCOCC1)Nc1ccc2c(-c3cc4ccccc4o3)ccnc2c1O [Compound 61, 4-(2-benzofuranyl)-8-hydroxy-7-(3-(morpholin-4-yl)propanamido)quinoline]
half-life at 1 μg/mL ([3]; female, CD-1, mouse, pH 7.4): 15 min
microsomal stability (in words) [3]: not readily transformed by Phase I metabolic enzymes
CL (In vivo PK studies): 61.8 mL/min/kg

COc1cc([C@@H]2c3cc4c(cc3[C@@H](O[C@@H]3O[C@@H]5CO[C@@H](C)O[C@H]5[C@H](O)[C@H]3O)[C@H]3COC(=O)[C@H]23)OCO4)cc(OC)c1O [etoposide]
effect on TOP2A mediated TCF-transcription [5]: do not inhibit

O=C1NC(=S)NC(=O)C1C(=O)Nc1ccccc1 [merbarone]
effect on TOP2A mediated TCF-transcription [5]: do not inhibit

Cn1ccc2c(c1=O)C(=O)c1nccc3c1c-2nc1ccccc13 [neo, neoamphimedine]
mode of TOP2A inhibition (hTopoIIα): competitive mode of inhibition
DNA double stranded breaks (H2AX S139 phosphorylation immunofluorescence) (SW620): do not cause DNA DSBs
effect on TOP2A mediated TCF-transcription [5]: prevents TCF-transcription
solubility in water [6]: insoluble
metabolic stability [7]: metabolically unstable
